From ChEMBL document CHEMBL3085708, “Identification and profiling of 3,5-dimethyl-isoxazole-4-carboxylic acid [2-methyl-4-((2S,3'S)-2-methyl-[1,3']bipyrrolidinyl-1'-yl)phenyl] amide as histamine H(3) receptor antagonist for the treatment of depression” (Bioorg Med Chem Lett, 2013)

How the values were obtained:
[1] = Drug metabolism in rabbit liver microsomes; assay type: ADME, Oryctolagus cuniculus, Microsome; settings: read-out: Drug metabolism
[2] = Drug metabolism in human liver microsomes; assay type: ADME; settings: read-out: Drug metabolism
Mus musculus [3] = assay: Toxicity in mouse assessed as effect on autonomic activity at 10 to 30 mg/kg, po by Irwin test; assay type: organism-based; parameters: dose 10-30 mg/kg, route oral; settings: in vivo
In short: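 Irwin exploratory general behaviour study in male mice; single oral doses of 0, 10 and 30 mg/kg; behavioural, neurologic and autonomic effects observed.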

Mus musculus [4] = assay: Toxicity in mouse assessed as effect on convulsion at 30 mg/kg, po; assay type: organism-based; parameters: dose 30 mg/kg, route oral; settings: in vivo
In short: (§1)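 Acute oral group toxicity in mice: behavioural side effects scored (social interaction, motility, preconvulsant signs, convulsions, tremor) after single po doses of 30 and 100 mg/kg.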

[5] = Toxicity in guinea pig heart assessed as decrease in ventricular contraction at 10 uM relative to control; assay type: tissue-based, Cavia porcellus, Cardiac ventricle
[6] = Toxicity in po dosed mouse; settings: in vivo
[7] = Drug metabolism in dog plasma at 100 ng/ml after 4 hrs; assay type: ADME, cell-free, Canis lupus familiaris; settings: read-out: Drug metabolism
In short: (§2)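 Compound spiked into blank plasma of human, mouse, rat, rabbit, macaque and dog at 100 ng/ml, then incubated in a 37 °C water bath for up to 4 h; percent metabolized reported.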

Mus musculus [8] = assay: Toxicity in mouse assessed as appearance of tremor at 100 mg/kg, po; assay type: organism-based; parameters: dose 100 mg/kg, route oral; settings: in vivo; in short: as §1
[9] = Elimination half life in OF1 mouse brain at 2 mg/kg, iv; assay type: ADME, organism-based; parameters: dose 2 mg/kg, route intravenous; settings: read-out: beta t1/2 (converted)
In short: (§3)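 Single-dose PK; male OF1 mice and male Sprague-Dawley rats, 2 mg/kg iv and 10 mg/kg po. Mouse vehicles: iv 50% 1-methyl-2-pyrrolidinone in saline (1.0 mg/mL); po 5% DMSO/0.5% MC/0.2% Tween80 (1.0 mg/mL). Rat vehicles: iv saline (0.5 mg/mL); po 0.5% MC/0.2% Tween80 (1.0 mg/mL). Plasma and brain exposure read as AUC0-∞ and t1/2.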

[10] = biological target: T1, Voltage-gated inwardly rectifying potassium channel KCNH2 (Canis lupus familiaris, UniProt Q9TSZ3); assay: Inhibition of canine ERG current transfected in CHO cells by patch clamp assay; assay type: cell-based
T1 sequence (Q9TSZ3 whole entry): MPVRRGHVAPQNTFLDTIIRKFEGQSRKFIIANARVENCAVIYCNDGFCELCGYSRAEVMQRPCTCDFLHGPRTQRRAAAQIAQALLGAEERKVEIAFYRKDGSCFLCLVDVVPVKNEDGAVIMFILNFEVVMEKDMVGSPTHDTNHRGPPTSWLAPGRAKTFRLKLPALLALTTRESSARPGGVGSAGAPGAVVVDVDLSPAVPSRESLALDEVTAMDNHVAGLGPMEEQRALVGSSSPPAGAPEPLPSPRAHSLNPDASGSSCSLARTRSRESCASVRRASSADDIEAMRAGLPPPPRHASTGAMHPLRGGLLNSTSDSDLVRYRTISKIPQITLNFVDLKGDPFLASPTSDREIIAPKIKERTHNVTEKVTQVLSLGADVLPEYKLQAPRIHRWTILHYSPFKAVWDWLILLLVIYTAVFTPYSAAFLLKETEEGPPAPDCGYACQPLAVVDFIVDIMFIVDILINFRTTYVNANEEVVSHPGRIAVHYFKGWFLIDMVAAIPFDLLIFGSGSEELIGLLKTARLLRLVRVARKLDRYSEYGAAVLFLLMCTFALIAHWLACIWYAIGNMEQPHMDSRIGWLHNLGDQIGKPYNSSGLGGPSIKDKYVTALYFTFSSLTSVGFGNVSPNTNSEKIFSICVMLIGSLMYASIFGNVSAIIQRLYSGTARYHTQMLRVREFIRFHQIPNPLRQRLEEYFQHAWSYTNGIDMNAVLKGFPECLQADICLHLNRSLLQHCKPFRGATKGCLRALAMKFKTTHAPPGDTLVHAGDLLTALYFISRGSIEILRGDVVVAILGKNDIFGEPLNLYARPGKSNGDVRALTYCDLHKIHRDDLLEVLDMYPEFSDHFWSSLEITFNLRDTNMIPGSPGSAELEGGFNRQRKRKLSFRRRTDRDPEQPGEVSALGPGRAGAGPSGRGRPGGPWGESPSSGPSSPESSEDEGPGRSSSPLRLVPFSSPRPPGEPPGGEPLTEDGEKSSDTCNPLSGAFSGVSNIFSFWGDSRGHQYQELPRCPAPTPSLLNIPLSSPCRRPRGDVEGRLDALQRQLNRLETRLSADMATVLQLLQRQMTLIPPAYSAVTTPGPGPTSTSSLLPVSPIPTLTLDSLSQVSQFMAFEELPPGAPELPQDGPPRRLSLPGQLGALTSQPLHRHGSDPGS
In short: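 Whole-cell patch clamp on CHO cells stably transfected with the canine ERG gene; cERG current IC50 from n = 4.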

[11] = Mutagenic activity in micronucleus (unknown origin) at 5 to 950 ug/mL in presence of human liver microsomes; assay type: toxicity
In short: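 In vitro micronucleus test; concentrations 5 to 950 µg/mL, run with and without metabolic activation by human liver microsomes.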

Mus musculus [12] = assay: Toxicity in mouse assessed as effect on preconvulsion at 30 mg/kg, po; assay type: organism-based; parameters: dose 30 mg/kg, route oral; settings: in vivo; in short: as §1
Mus musculus [13] = assay: Toxicity in mouse assessed as effect on social interaction at 30 mg/kg, po; assay type: organism-based; parameters: dose 30 mg/kg, route oral; settings: in vivo; in short: as §1
[14] = Therapeutic index, ratio for toxicity in mouse to ratio for antidepression-like activity in rat; settings: in vivo, read-out: TI
[15] = Drug metabolism in rat liver microsomes; assay type: ADME; settings: read-out: Drug metabolism
Cytochrome P450 2C9 = Cytochrome P450 2C9 (Homo sapiens, UniProt P11712); assay: Inhibition of CYP2C9 (unknown origin) after 4 hrs; assay type: ADME
Chain of Cytochrome P450 2C9 (P11712 whole entry): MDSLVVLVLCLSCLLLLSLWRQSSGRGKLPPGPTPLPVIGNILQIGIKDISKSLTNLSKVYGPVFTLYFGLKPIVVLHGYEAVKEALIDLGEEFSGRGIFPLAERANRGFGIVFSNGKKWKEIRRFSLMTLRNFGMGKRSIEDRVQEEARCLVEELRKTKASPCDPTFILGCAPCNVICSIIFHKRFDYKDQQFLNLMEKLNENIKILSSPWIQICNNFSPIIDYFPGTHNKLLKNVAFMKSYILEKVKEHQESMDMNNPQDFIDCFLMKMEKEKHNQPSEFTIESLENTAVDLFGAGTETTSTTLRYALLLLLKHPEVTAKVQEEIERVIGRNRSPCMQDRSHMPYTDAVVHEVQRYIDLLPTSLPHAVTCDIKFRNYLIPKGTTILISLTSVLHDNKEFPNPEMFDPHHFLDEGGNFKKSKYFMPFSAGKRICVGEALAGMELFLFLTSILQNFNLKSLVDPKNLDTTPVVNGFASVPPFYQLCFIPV

[16] = Tmax in OF1 mouse brain at 10 mg/kg, po; assay type: ADME, organism-based; parameters: dose 10 mg/kg, route oral
In short: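 Male OF1 mice given 2 mg/kg iv (50% 1-methyl-2-pyrrolidinone in saline, 1.0 mg/mL) and 10 mg/kg po (5% DMSO/0.5% MC/0.2% Tween80, 1.0 mg/mL); plasma and brain exposure measured; B/P ratio from iv AUC.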

[17] = Elimination half life in OF1 mouse plasma at 2 mg/kg, iv; assay type: ADME, organism-based; parameters: dose 2 mg/kg, route intravenous; settings: read-out: beta t1/2 (converted); in short: as §3
Histamine H3 receptor [18] = biological target: Histamine H3 receptor (Rattus norvegicus, UniProt Q9QYN8); assay: Displacement of [3H]-methylhistamine from rat histamine H3 receptor (445 amino acid residues) transfected in human 293 cells after 1 hr by scintillation counting analysis; assay type: cell-based
Chain of Histamine H3 receptor (Rattus norvegicus, UniProt Q9QYN8) (Q9QYN8 whole entry): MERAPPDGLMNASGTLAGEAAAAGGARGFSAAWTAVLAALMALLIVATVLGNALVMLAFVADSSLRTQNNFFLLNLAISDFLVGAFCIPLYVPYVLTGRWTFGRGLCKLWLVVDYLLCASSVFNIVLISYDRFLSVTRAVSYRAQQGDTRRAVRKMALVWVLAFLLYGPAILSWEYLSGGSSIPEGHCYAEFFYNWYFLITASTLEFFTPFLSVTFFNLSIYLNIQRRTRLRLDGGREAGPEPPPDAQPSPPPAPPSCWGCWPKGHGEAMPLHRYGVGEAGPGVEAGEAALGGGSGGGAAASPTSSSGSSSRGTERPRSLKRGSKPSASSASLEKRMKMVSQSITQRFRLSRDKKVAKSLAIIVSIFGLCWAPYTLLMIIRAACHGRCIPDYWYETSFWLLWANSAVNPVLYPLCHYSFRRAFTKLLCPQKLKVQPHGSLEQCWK

Cytochrome P450 3A4 = Cytochrome P450 3A4 (Homo sapiens, UniProt P08684); assay: Inhibition of CYP3A4 (unknown origin) after 4 hrs; assay type: ADME
Chain of Cytochrome P450 3A4 (P08684 whole entry): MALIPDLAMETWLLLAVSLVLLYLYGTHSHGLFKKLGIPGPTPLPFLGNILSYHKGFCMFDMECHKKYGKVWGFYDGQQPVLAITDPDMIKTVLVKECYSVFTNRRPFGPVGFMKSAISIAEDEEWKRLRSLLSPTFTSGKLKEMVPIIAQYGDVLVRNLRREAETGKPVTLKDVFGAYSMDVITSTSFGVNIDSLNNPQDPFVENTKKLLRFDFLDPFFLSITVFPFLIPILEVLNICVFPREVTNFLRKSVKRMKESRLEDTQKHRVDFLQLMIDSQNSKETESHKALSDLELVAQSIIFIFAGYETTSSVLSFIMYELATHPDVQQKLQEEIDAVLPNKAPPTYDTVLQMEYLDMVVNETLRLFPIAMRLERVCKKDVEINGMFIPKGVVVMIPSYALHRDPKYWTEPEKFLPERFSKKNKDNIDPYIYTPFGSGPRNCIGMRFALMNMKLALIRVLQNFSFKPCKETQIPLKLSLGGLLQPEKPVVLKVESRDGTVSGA

[19] = Drug metabolism in guinea pig liver microsomes; assay type: ADME, Cavia porcellus, Microsome; settings: read-out: Drug metabolism
[20] = AUC (0 to infinity) in OF1 mouse plasma at 2 mg/kg, iv; assay type: ADME, organism-based; parameters: time infinity, dose 2 mg/kg, route intravenous; in short: as §3
Mus musculus [21] = assay: Toxicity in mouse assessed as effect on motility at 30 mg/kg, po; assay type: organism-based; parameters: dose 30 mg/kg, route oral; settings: in vivo; in short: as §1
[22] = AUC (0 to infinity) in Sprague-Dawley rat brain at 2 mg/kg, iv; assay type: ADME, organism-based; parameters: time infinity, dose 2 mg/kg, route intravenous; in short: as §3
Histamine H3 receptor [23] = biological target: Histamine H3 receptor (Homo sapiens, UniProt Q9Y5N1); assay: Inverse agonist activity at human histamine H3 receptor (445 amino acid residues) expressed in CHO cells by CRE-luciferase reporter gene assay; assay type: functional, cell-based
Chain of Histamine H3 receptor (Homo sapiens, UniProt Q9Y5N1) (Q9Y5N1 whole entry): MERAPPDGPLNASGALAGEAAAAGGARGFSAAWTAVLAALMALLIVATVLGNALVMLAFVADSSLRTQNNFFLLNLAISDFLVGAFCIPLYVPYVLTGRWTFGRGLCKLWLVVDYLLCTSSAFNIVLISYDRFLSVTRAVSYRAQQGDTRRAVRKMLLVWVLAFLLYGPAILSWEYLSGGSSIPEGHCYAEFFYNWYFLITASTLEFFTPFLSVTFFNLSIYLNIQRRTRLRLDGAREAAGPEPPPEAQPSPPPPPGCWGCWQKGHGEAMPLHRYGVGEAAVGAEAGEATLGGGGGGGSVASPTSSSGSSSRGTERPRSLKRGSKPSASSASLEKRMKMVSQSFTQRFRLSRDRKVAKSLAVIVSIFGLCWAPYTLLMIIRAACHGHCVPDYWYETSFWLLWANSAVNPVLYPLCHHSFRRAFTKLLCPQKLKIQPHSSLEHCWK

[24] = Drug metabolism in human plasma at 100 ng/ml after 4 hrs; assay type: ADME, cell-free; settings: read-out: Drug metabolism; in short: as §2

## Cc1cc(N2CC[C@H](N3CCC[C@@H]3C)C2)ccc1NC(=O)c1c(C)noc1C
[1]
  metabolised: < 5%
[2]
  metabolised: < 5%
Mus musculus [3]
  Activity: Non-toxic
Mus musculus [4]
  Activity: Non-toxic
[5]
  inhibition at 10 µM: 23%
[6]
  MTD: 30 mg/kg
[7]
  metabolised at 4 h, 100 ng/ml: < 5%
Mus musculus [8]
  Activity: Toxic
[9]
  half-life: 55.8 min
[10]
  IC50: 44 µM
[11]
  Activity: Non-toxic
Mus musculus [12]
  Activity: Non-toxic
Mus musculus [13]
  Activity: Non-toxic
[14]
  selectivity ratio: 3
[15]
  metabolised: < 5%
Cytochrome P450 2C9
  IC50: > 100 µM
[16]
  Tmax: 10.2 min
[17]
  half-life: 39 min
Histamine H3 receptor [18]
  Ki: 0.0009 µM
Cytochrome P450 3A4
  IC50: > 100 µM
[19]
  metabolised: 35%
[20]
  AUC(0-inf): 670 ng·h/mL
Mus musculus [21]
  Activity: Non-toxic
[22]
  AUC(0-inf): 1200 ng·h/mL
Histamine H3 receptor [23]
  EC50: 0.0007 µM
[24]
  metabolised at 4 h, 100 ng/ml: < 5%
